# Experimental data taken from ChEMBL document CHEMBL3627638, “Mixed up minor groove binders: Convincing A·T specific compounds to recognize a G·C base pair” (Bioorg Med Chem Lett, 2015).
# Activity calls are given as the source filed them. The rule behind the calls is not given here.
# Assays:
# DNA [1] = assay: Binding affinity to AATTGCAATT-AATTGCAATT DNA fragment (unknown origin) by DNaseI footprinting analysis; type: nucleic-acid assay; settings: Homo sapiens
# DNA [2] = assay: Binding affinity to A4CT4-A4GT4 DNA fragment (unknown origin) by DNaseI footprinting analysis; type: nucleic-acid assay; settings: Homo sapiens
# Nucleic Acid [3] = assay: Binding affinity to hairpin oligomer duplex A4T4 DNA (unknown origin) assessed as change in melting temperature at 2:1 drug/DNA ratio by spectrophotometry; type: nucleic-acid assay
# DNA [4] = assay: Binding affinity to AATTCAATT-AATTGAATT DNA fragment (unknown origin) by DNaseI footprinting analysis; type: nucleic-acid assay; settings: Homo sapiens
# Nucleic Acid [5] = assay: Binding affinity to hairpin oligomer duplex A4GCT4 DNA (unknown origin) assessed as change in melting temperature at 2:1 drug/DNA ratio by spectrophotometry; type: nucleic-acid assay
# Nucleic Acid [6] = assay: Binding affinity to hairpin oligomer duplex A4T4 DNA (unknown origin) at 4:1 drug/DNA ratio by ESI mass spectrometry; type: nucleic-acid assay; settings: Homo sapiens
# Method in brief: (§1)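 Competition ESI-MS run on a mixture of DNA sequences with a pure GC sequence as non-binding internal standard. Ligand was titrated at 1:1, 2:1 and 4:1 mole ratios to each single sequence (e.g. 10 μM ligand to 5 μM DNA). Relative peak intensities of free DNA and ligand-DNA complexes were compared.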
# Nucleic Acid [7] = assay: Binding affinity to hairpin oligomer duplex A4GT4 DNA (unknown origin) at 4:1 drug/DNA ratio by ESI mass spectrometry; type: nucleic-acid assay; settings: Homo sapiens; method in brief: as §1
# Nucleic Acid [8] = assay: Binding affinity to hairpin oligomer duplex A4GCT4 DNA (unknown origin) by ESI mass spectrometry; type: nucleic-acid assay; settings: Homo sapiens
# Nucleic Acid [9] = assay: Binding affinity to hairpin oligomer duplex A4GT4 DNA (unknown origin) assessed as change in melting temperature at 2:1 drug/DNA ratio by spectrophotometry; type: nucleic-acid assay
# Nucleic Acid [10] = assay: Binding affinity to biotinylated-hairpin oligomer duplex A4GT4 DNA (unknown origin) by surface plasmon resonance method in presence of 0.1 M Na+ ion; type: nucleic-acid assay, Homo sapiens
# Method in brief: (§2)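 SPR sensorgrams recorded for ligand injected over immobilized hairpin DNA at a concentration series: 2, 3, 5, 7, 10 and 15 nM for A4GT4, higher concentrations for A4IT4 and A4T4.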
# Nucleic Acid [11] = assay: Binding affinity to biotinylated-hairpin oligomer duplex A4IT4 DNA (unknown origin) by surface plasmon resonance method; type: nucleic-acid assay, Homo sapiens; method in brief: as §2
# Nucleic Acid [12] = assay: Binding affinity to biotinylated-hairpin oligomer duplex A4T4 DNA (unknown origin) by surface plasmon resonance method; type: nucleic-acid assay; settings: Homo sapiens; method in brief: as §2
# Nucleic Acid [13] = assay: Binding affinity to hairpin oligomer duplex A4GT4 DNA (unknown origin) by circular dichroism method; type: nucleic-acid assay; settings: Homo sapiens
# Method in brief: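 Ligand titrated incrementally into the DNA, with CD spectra followed in the DNA region (230 to 290 nm).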
# Nucleic Acid [14] = assay: Binding affinity to biotinylated-hairpin oligomer duplex A4GCT4 DNA (unknown origin) by surface plasmon resonance method; type: nucleic-acid assay; settings: Homo sapiens
Activity (DNA [1]),Activity (DNA [2]),ΔTm (Nucleic Acid [3]),Activity (DNA [4]),ΔTm (Nucleic Acid [5]),Activity (Nucleic Acid [6]),Activity (Nucleic Acid [7]),Activity (Nucleic Acid [8]),ΔTm (Nucleic Acid [9]),Kd (Nucleic Acid [10]),Kd (Nucleic Acid [11]),Activity (Nucleic Acid [12]),Activity (Nucleic Acid [13]),Activity (Nucleic Acid [14]),SMILES
Active,Active,21 °C,Active,< 1 °C,Active,Active,inactive,17 °C,,,,,,N=C(N)c1ccc2nc(-c3ccc(OCc4cccc(COc5ccc(-c6nc7ccc(C(=N)N)cc7[nH]6)cc5)c4)cc3)[nH]c2c1
,,24 °C,,5 °C,Active,Active,inactive,19 °C,,,,,,N=C(N)c1ccc2nc(-c3ccc(-c4cccc(-c5ccc(-c6nc7ccc(C(=N)N)cc7[nH]6)cc5)n4)cc3)[nH]c2c1
inactive,Active,15 °C,Active,8 °C,,Active,inactive,22 °C,0.015 nM,1.2 nM,Active,Active,inactive,N=C(N)c1ccc2nc(-c3ccc(OCc4cccc(COc5ccc(-c6nc7ccc(C(=N)N)cc7[nH]6)cc5)n4)cc3)[nH]c2c1
,,14 °C,,6 °C,,,,19 °C,,,,,,CN1CCN(c2ccc3nc(-c4ccc(OCc5cccc(COc6ccc(-c7nc8ccc(N9CCN(C)CC9)cc8[nH]7)cc6)n5)cc4)[nH]c3c2)CC1
